# Bioassay records: PubChem BioAssay, several laboratories
# Most compounds without a hit are left out; they make up all but 3.7% or so of the library.
# procasp7 counter = activates human procaspase-7, counter-screen for procaspase-3 activators. P55210. recombinant procaspase-7, Ac-DEVD-pNA absorbance 405 nm; D23A/D198A/D206A triple mutant, cannot self-cleave; scale: DMSO 0, 5 µM enzyme 100. activation, % at 8.5 µM. 330,000 compounds, 0.093% hits. AID 463210;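 active means percent activation above the screen-wide mean plus 3 SD, cut at about 25% in these data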
#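 Assay system: Uncleavable procaspase-7 mutant enzyme | Input: 2 µM procaspase-7 mutant as dispensed | Timing: 1 h compound preincubation, 2 h substrate cleavage, 25 °C | Repeats: One well per compound | Control set: DMSO wells as 0%, DMSO with 5 µM added PC-7 as 100% | Technique: Epi-absorbance of released pNA at 405 nm, two timepoints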
# procasp3 activ = procaspase-3 (human) activation; P42574; recombinant procaspase-3 D3A, Ac-DEVD-pNA absorbance 405 nm; activation, % at 8.5 µM; 330,000 compounds, 0.11% hits;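 active means activation above the mean of all tested compounds plus 3 SD, cut at about 21% in these data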;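 further: 0% = DMSO alone and 100% = DMSO wells spiked with extra 5 µM PC-3 D3A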
# Target sequence (P42574 whole entry D9A/D28A/D175A): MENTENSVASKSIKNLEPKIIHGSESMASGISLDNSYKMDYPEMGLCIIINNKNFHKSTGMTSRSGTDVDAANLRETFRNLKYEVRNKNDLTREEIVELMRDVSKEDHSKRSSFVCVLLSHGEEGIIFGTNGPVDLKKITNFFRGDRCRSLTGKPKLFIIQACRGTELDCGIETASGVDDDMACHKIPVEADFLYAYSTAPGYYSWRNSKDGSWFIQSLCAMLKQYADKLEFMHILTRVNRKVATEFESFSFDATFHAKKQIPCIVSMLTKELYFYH
#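 Evaluation: percent activation relative to control range; Material: Procaspase-3 D3A mutant, all three cleavage aspartates alanine; Compound: single dose, 8.5 µM nominal compound, 0.8% DMSO; Replication: one well per compound; Signal: absorbance at 405 nm, 0 and 120 min; Schedule: 1 h preincubation plus 2 h reaction at 25 °C.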
# NR3A LBD binder = modulates the human NR3A ligand-binding domain | Tm shift relative to glycine control, % at 25 µM | NR3A LBD differential scanning fluorimetry, Tm shift; 0% = protein alone, 100% = glycine-bound protein | 340,000 compounds, 2.5% hits;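 active means melting temperature shift of at least 10% of the positive control shift, at one fixed dose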
# aDG glyco up = alpha-DG glycosylation activation; 360,000 compounds, 0.22% hits; activation, % at 10 µM; Pro5-aDG cells, alpha-DG glycosylation AlphaScreen (IIH6); 0% Pro5, 100% B10-LARGE cell signal;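 active means activation of at least 8% versus controls, or a plate z-score of at least 8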;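 further: Pro5 are CHO cells carrying HIG-tagged alpha-DG that lacks glycosylation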
# MPTP inh = permeability transition pore inhibition. 360,000 compounds, 1.4% hits. isolated mouse mitochondria, Ca2+ swelling absorbance, 30 min. inhibition, % at 10 µM. AID 602449;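 active means inhibition of 50% or more, scaled per plate between neutral and stimulator controls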;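 further: 0% = DMSO wells given calcium and 100% = 1 mM EGTA wells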
# Rh123 counter = membrane potential counter-screen of mitochondrial pore inhibitors | shares compounds with MPTP inh | isolated mitochondria, Rhodamine 123 fluorescence | inhibition, % at 10 µM | 5,000 compounds, 78% hits; in the data active means inhibition above about 22%;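 further: 0% = DMSO vehicle and 100% = positive control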
# MPTP abs DR = MPTP inhibition, dose response swelling confirmation | 780 compounds, 58% hits | isolated mitochondria swelling, absorbance | IC50, µM | AID 651561 | shares compounds with MPTP inh; in the data active means IC50 below about 20 µM
# * hit, by the source's call; . = no result shown.
SMILES,procasp7 counter,procasp3 activ,NR3A LBD binder,aDG glyco up,MPTP inh,Rh123 counter,others
CC1=C/C(=N\OS(=O)(=O)c2ccccc2)C(C)=CC1=O,-2,-7,3,-1,98*,100*,
Cc1nc2ccc(NC(=O)COc3ccccc3[N+](=O)[O-])cc2s1,10,-6,1,0,-2,.,
Cc1ccc(Oc2ccc(C(=O)NCc3ccncc3)cc2)cc1,.,.,-6,6,88*,75*,
C=CCS/C(N)=N\N=C\c1cc(Br)cc([N+](=O)[O-])c1O,7,1,4,0,53*,51*,
COc1ccc(-c2csc(/C(C#N)=C\c3cccc([N+](=O)[O-])c3)n2)cc1,-1,-3,.,.,.,.,
Cn1c2c(c(=O)n(C)c1=O)C(C(F)(F)F)(C(F)(F)F)N=C(c1ccc(Cl)cc1)N2,1,8,3,0,99*,84*,
COc1cc(NC(=O)C(C)(C)C)c(C(=O)OCC(=O)Nc2cc(C)on2)cc1OC,.,.,.,0,0,.,
CCOC(=O)C1(C)CCCN(C(=O)c2ccc(C)c(F)c2)C1 (configuration not stated),.,.,.,0,-3,.,
C=CCNC(=O)C1CC1(c1cccc(C)c1)c1cccc(C)c1 (configuration not stated),-1,-11,1,0,2,.,
COc1ccc(-c2cc(CNc3nc(NCc4ccccc4OC)nc4ccsc34)on2)cc1,.,.,.,3,7,.,
O=C(Nc1ccc(OCC(F)(F)C(F)F)c(C(F)(F)F)c1)c1ccccc1O,-6,6,33*,0,106*,77*,
O=S(=O)(c1ccccc1)N1CCN(c2cc(-c3ccccc3)nc3ncnn23)CC1,9,8,0,1,82*,78*,
OCC1OC(n2cnc3c(N4CCCCC4)ncnc32)C(O)C1O (configuration not stated),.,.,0,0,0,.,
CCOC(=O)c1nc(Nc2ccccc2)c2ccccc2n1,-7,3,-1,0,0,.,
O=C(NCc1nc(-c2ccc(C(F)(F)F)cc2)no1)Nc1ccc(OC(F)(F)F)cc1,2,-9,36*,0,78*,74*,
Cc1cccc(C(=O)Oc2ccc(/C=N/O)cc2)c1,4,-3,-14,0,1,.,
CCOc1ccccc1NC(=O)CCNC(=O)C1CCN(S(=O)(=O)c2ccccc2)CC1,.,.,.,0,-1,.,
CCOc1cc(C(=O)Nc2ccc(F)cc2)cc(Br)c1OC,4,4,-8,0,67*,79*,
Cc1cc(C)c(C#N)c(SCCS(=O)(=O)c2ccc(Cl)cc2)n1,4,-3,0,0,5,.,
Cc1sc(NC(=O)c2cc(-c3ccc(Cl)cc3)nc3ccccc23)c(C(N)=O)c1C,-1,4,-2,-1,1,.,
CCOC(=O)C1(Cc2ccc(Cl)cc2)CCN(C(C)Cc2ccc(O)c(OC)c2)CC1 (configuration not stated),4,5,-3,1,95*,95*,
C=CCN(C(=O)Cn1c(C(=O)OC)cc2oc(C)cc21)c1ccccc1,-29,-18,-1,0,0,.,
S=C(NCc1ccc(Cl)cc1)Nc1ccc(Cl)cc1Cl,-13,-5,1,0,100*,87*,
C[n+]1ccc(/C=N/Nc2nc(Cl)c(C#N)c(Cl)c2Cl)cc1,-1,-10,1,0,103*,76*,
CCCSc1nnc(NC(=O)Nc2ccc(C)cc2)s1,3,-9,-4,0,60*,75*,
CCn1c(COc2ccc3c(c2)OCO3)nnc1SCC(=O)c1ccc(Cl)cc1,3,0,3,0,58*,79*,
Cc1ccc(OCCN2CCN(c3ncnc4sc(C)c(C)c34)CC2)cc1,8,9,0,3,97*,90*,
